The values that follow come from ChEMBL document CHEMBL1136581, “Synthesis of dopamine transporter selective 3-[2-(diarylmethoxyethylidene)]-8-alkylaryl-8-azabicyclo[3.2.1]octanes” (Bioorg Med Chem Lett, 2003).

The term Ki denotes a dissociation constant, usually derived from enzyme kinetics or from competition with a known ligand.

Assay [1] concerns the target Monoamine transporters; serotonin & dopamine (Rattus norvegicus) (UniProt P31652+P23977). The assay is described as follows: Binding affinity towards serotonin transporter compared to dopamine transporter. In kind it is protein assay.
For assay [2], the target named is Sodium-dependent dopamine transporter (Rattus norvegicus, UniProt P23977). Nature of the assay: Binding affinity at dopamine transporter from rat caudate-putamen tissue by [3H]WIN-35428 displacement. A digest of the protocol:
(§1)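 Compounds were tested as oxalate salts. Ki values are the mean ± SEM of three experiments, each run in triplicate.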

Assay [3] has as its target Sodium-dependent serotonin transporter (Rattus norvegicus, UniProt P31652). Nature of the assay: Binding affinity at serotonin transporter from rat caudate-putamen tissue by [3H]WIN-35428 displacement. The class given is tissue-based. A digest of the protocol: as §1

Sodium-dependent dopamine transporter, sequence (P23977 whole entry): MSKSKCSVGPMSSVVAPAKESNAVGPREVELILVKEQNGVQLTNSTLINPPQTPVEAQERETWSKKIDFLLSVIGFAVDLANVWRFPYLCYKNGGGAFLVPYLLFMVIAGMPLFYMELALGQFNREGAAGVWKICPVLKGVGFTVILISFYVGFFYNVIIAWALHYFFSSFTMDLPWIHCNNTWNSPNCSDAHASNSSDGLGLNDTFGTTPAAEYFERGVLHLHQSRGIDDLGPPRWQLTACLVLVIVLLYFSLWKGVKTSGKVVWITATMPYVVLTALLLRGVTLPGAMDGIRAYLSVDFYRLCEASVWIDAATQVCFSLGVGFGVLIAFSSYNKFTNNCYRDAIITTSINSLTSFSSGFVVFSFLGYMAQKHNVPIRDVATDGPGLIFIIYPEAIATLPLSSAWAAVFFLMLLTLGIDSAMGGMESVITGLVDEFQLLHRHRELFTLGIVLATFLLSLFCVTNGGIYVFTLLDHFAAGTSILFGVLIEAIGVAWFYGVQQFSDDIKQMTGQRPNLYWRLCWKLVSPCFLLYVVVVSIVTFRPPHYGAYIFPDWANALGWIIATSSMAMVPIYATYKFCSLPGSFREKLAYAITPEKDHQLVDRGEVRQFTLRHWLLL
Monoamine transporters; serotonin & dopamine (Rattus norvegicus), sequence (P23977 whole entry, looked up): as the sequence (P23977 whole entry) above
Monoamine transporters; serotonin & dopamine (Rattus norvegicus), sequence (P31652 whole entry, looked up): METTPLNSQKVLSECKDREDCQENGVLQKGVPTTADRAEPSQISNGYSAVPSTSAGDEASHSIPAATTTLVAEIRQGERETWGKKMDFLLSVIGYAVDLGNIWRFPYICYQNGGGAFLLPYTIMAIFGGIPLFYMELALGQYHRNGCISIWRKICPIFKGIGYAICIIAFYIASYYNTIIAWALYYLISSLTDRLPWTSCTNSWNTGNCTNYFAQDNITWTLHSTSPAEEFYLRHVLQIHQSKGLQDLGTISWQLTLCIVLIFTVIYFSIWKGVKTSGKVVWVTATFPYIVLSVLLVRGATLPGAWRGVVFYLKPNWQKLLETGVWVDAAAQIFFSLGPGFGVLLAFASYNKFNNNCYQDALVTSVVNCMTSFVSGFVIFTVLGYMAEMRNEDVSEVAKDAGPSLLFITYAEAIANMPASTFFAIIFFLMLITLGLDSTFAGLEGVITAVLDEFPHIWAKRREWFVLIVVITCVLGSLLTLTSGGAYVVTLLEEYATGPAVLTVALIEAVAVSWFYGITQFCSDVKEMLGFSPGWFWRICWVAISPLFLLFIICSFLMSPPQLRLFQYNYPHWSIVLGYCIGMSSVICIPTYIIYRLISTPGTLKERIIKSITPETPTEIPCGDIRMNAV
Sodium-dependent serotonin transporter, sequence (P31652 whole entry): as the sequence (P31652 whole entry, looked up) above

Consider `CN1C2CCC1CC(CCOC(c1ccc(Cl)cc1)c1ccc(Cl)cc1)C2` (configuration not stated), for which the Ratio in assay [1] stood at 64. Besides, the Ki worked out at 18 nM in assay [2] and 1160 nM in assay [3].

With `Fc1ccc(C(OCC=C2CC3CCC(C2)N3CCCc2ccccc2)c2ccc(F)cc2)cc1`, the Ratio in assay [1] is 152. Further, the Ki stood at 3.7 nM in assay [2] and 562 nM in assay [3].

`Clc1ccc(C(OCCC2CC3CCC(C2)N3Cc2ccccc2)c2ccc(Cl)cc2)cc1` (configuration not stated): the Ratio in assay [1] was found to be 9. In addition, the values for the Ki in assay [2] and in assay [3] were 91 nM and 822 nM, respectively.

On to `Oc1cccc(CN2C3CCC2CC(CCOC(c2ccc(F)cc2)c2ccc(F)cc2)C3)c1` (configuration not stated), for which the Ratio in assay [1] was found to be 33. The Ki in assay [2] turned out to be 20 nM; in assay [3] it was 651 nM.

In the case of `CN1C2CCC1CC(CCOC(c1ccc(F)cc1)c1ccc(F)cc1)C2` (configuration not stated), the Ratio in assay [1] was found to be 80. In addition, the Ki in assay [2] was found to be 31 nM; in assay [3], 2470 nM.

`CN1C2CCC1CC(CCOC(c1ccccc1)c1ccc(Cl)cc1)C2` (configuration not stated): in assay [1], the Ratio turned out to be 71. In assay [3], this compound came in with a Ki of 3430 nM.

Regarding `Clc1ccc(C(OCCC2CC3CCC(C2)N3CCCc2ccccc2)c2ccc(Cl)cc2)cc1` (configuration not stated), the Ratio in assay [1] came out at 4. The Ki in assay [2] worked out at 50 nM; in assay [3] it was 177 nM.

`C(COC(c1ccccc1)c1ccccc1)=C1CC2CCC(C1)N2Cc1ccccc1`: the Ratio in assay [1] stood at 113. The inhibitory constant (Ki) came to 48 nM in assay [2] and 5420 nM in assay [3].

As to `Fc1ccc(C(OCCC2CC3CCC(C2)N3Cc2ccccc2)c2ccc(F)cc2)cc1` (configuration not stated), the Ratio in assay [1] is 251. In addition, the values for the Ki in assay [2] and in assay [3] were 5.7 nM and 1430 nM, respectively.

Consider `Oc1ccc(CN2C3CCC2CC(CCOC(c2ccc(F)cc2)c2ccc(F)cc2)C3)cc1` (configuration not stated), for which the Ratio in assay [1] turned out to be 27. Besides, the Ki came to 30 nM in assay [2] and 809 nM in assay [3].

Take `Fc1ccc(C(OCC=C2CC3CCC(C2)N3Cc2ccccc2)c2ccc(F)cc2)cc1`: the Ratio in assay [1] was 281. In assay [3], this compound returned a Ki of 2220 nM.

Turning to `CN1[C@@H]2CC[C@H]1C[C@@H](CCOC(c1ccccc1)c1ccccc1)C2`, the Ratio in assay [1] came to 243. Further, the Ki in assay [2] came out at 58 nM; in assay [3], 14100 nM.

As for `c1ccc(CN2C3CCC2CC(CCOC(c2ccccc2)c2ccccc2)C3)cc1` (configuration not stated), the Ratio in assay [1] stood at 48. This compound returned a Ki in assay [3] of 4780 nM.

With `Clc1ccc(C(OCCC2CC3CCC(C2)N3CCCc2ccccc2)c2ccccc2)cc1` (configuration not stated), in assay [1], the Ratio turned out to be 12. The Ki in assay [2] stood at 30 nM; in assay [3], 374 nM.

As to `c1ccc(CCCN2[C@@H]3CC[C@H]2C[C@@H](CCOC(c2ccccc2)c2ccccc2)C3)cc1`, the Ratio in assay [1] stood at 42. Moreover, the Ki in assay [2] was 18 nM; in assay [3] it was 750 nM.

As for `Fc1ccc(C(OCC[C@H]2C[C@H]3CC[C@@H](C2)N3CCCc2ccccc2)c2ccc(F)cc2)cc1`, the Ki in assay [2] was found to be 7.4 nM; in assay [3] it was 175 nM.

`Clc1ccc(C(OCCC2CC3CCC(C2)N3Cc2ccccc2)c2ccccc2)cc1` (configuration not stated): in assay [1], the Ratio was 24. For the same compound, the Ki in assay [2] turned out to be 82 nM; in assay [3], 1940 nM.
